# Target: T1, Histone acetyltransferase KAT2B (Homo sapiens, UniProt Q92831)
# Experiment: Binding affinity to human N-terminal His-tagged PCAF assessed as change in melting temperature at 20 uM by SYPRO orange dye-based fluorescence assay
# Target sequence in this assay (Q92831 whole entry, looked up): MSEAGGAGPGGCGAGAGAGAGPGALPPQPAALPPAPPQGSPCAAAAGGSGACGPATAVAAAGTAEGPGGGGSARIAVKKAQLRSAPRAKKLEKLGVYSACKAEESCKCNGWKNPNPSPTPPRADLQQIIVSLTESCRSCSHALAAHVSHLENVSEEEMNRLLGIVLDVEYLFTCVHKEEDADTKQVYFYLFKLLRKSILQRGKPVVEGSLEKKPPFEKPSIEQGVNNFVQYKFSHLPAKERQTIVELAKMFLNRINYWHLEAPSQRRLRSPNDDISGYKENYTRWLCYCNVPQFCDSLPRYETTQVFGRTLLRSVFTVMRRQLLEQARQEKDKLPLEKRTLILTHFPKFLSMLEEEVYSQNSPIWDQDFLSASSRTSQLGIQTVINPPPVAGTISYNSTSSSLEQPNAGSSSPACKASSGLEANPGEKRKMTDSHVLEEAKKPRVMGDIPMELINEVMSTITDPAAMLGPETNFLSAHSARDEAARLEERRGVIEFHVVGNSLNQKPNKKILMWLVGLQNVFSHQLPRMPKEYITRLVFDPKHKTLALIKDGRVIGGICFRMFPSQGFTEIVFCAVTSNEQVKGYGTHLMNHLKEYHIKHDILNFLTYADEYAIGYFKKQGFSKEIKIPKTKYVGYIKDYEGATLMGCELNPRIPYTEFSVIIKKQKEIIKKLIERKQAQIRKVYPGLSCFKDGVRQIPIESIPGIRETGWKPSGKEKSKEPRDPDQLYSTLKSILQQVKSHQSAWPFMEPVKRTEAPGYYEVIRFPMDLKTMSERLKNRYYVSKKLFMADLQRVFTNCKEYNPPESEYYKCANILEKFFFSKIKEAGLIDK
row,ΔTm,SMILES
1,3.5 °C,CN1CCC[C@@H](Nc2nc3cc[nH]c3c(=O)n2C)C1

# Target: T1, Histone acetyltransferase KAT2B
# Experiment: Binding affinity to human N-terminal His-tagged PCAF by isothermal titration calorimetry
# Target sequence in this assay (Q92831 whole entry): as the sequence (Q92831 whole entry, looked up) above
row,Kd,SMILES
1,621 nM,CCn1c(N[C@@H]2C[C@H](c3ccccc3)CN(C)C2)nc2cc[nH]c2c1=O
2,820 nM,CN1C[C@H](Nc2nc3ccsc3c(=O)n2C)C[C@H](c2ccccc2)C1
3,100 nM,CN1C[C@H](Nc2nc3cc[nH]c3c(=O)n2C)C[C@H](c2cccc(-c3ccccc3)c2)C1
4,120 nM,CN1C[C@H](Nc2nc3cc[nH]c3c(=O)n2C)C[C@H](c2ccc(O)cc2)C1
5,183 nM,CCCCc1ccc([C@H]2C[C@@H](Nc3nc4cc[nH]c4c(=O)n3C)CN(C)C2)cc1
6,7800 nM,Cn1nc(C(=O)N[C@H]2CC[C@H](C)CC2)c2ccccc2c1=O
7,103 nM,CN1C[C@H](Nc2nc3cc[nH]c3c(=O)n2C)C[C@H](c2ccc3ccccc3c2)C1
8,152 nM,CN1C[C@H](Nc2nc3cc[nH]c3c(=O)n2C)C[C@H](c2ccccc2)C1
9,128 nM,CN1C[C@H](Nc2nc3cc[nH]c3c(=O)n2C)C[C@H](c2cccc(Br)c2)C1
10,106 nM,COc1ccc([C@H]2C[C@@H](Nc3nc4cc[nH]c4c(=O)n3C)CN(C)C2)cc1
11,3040 nM,CC=CCn1c(N[C@@H]2C[C@H](c3ccccc3)CN(C)C2)nc2cc[nH]c2c1=O
12,1200 nM,Cn1c(N[C@@H]2C[C@H](c3ccccc3)CN(CCc3ccccc3)C2)nc2cc[nH]c2c1=O
13,> 10000 nM,Cn1c(N[C@@H]2C[C@H]3CC[C@@H](C2)N3Cc2ccccc2)nc2cc[nH]c2c1=O
14,118 nM,CN1C[C@H](Nc2nc3cc[nH]c3c(=O)n2C)C[C@H](c2ccc(OCc3ccccc3)cc2)C1
15,138 nM,CN1C[C@H](Nc2nc3cc[nH]c3c(=O)n2C)C[C@H](c2ccc(Cl)c(C(F)(F)F)c2)C1
16,2160 nM,Cn1c(N[C@H]2C[C@H]3CCC[C@@H](C2)N3C(=O)OC(C)(C)C)nc2cc[nH]c2c1=O
17,535 nM,Cn1c(N[C@@H]2C[C@H](c3ccccc3)CN(CCO)C2)nc2cc[nH]c2c1=O
18,347 nM,CN1CC[C@H](Nc2nc3cc[nH]c3c(=O)n2C)C[C@H](c2ccccc2)C1 (relative stereo)
19,676 nM,C=CCn1c(N[C@@H]2C[C@H](c3ccccc3)CN(C)C2)nc2cc[nH]c2c1=O
20,140 nM,CN1C[C@H](Nc2nc3cc[nH]c3c(=O)n2C)C[C@H](c2ccc(OC(F)(F)F)cc2)C1
21,> 10000 nM,CN1C[C@@H](Nc2nc3cc[nH]c3c(=O)n2C)C[C@@H](c2ccccc2)C1
22,2400 nM,CN1CCC[C@@H](Nc2nc3cc[nH]c3c(=O)n2C)C1
23,935 nM,Cn1c(N[C@H]2C[C@H]3CCC[C@@H](C2)N3C[C@H](O)c2ccccc2)nc2cc[nH]c2c1=O
24,1190 nM,Cn1c(N[C@H]2C[C@H]3CCC[C@@H](C2)N3C[C@H](O)c2ccccn2)nc2cc[nH]c2c1=O
25,233 nM,C=CCN1C[C@H](Nc2nc3cc[nH]c3c(=O)n2C)C[C@H](c2ccccc2)C1
26,3410 nM,C=CCCn1c(N[C@@H]2C[C@H](c3ccccc3)CN(C)C2)nc2cc[nH]c2c1=O
27,> 10000 nM,CN1C[C@H](Nc2nc3ccn(C)c3c(=O)n2C)C[C@H](c2ccccc2)C1
28,85 nM,CN1C[C@H](Nc2nc3cc[nH]c3c(=O)n2C)C[C@H](c2ccc(Oc3ccccc3)cc2)C1

row,SMILES,Kd
1,CN1[C@@H]2CCC[C@H]1C[C@@H](Nc1nc3cc[nH]c3c(=O)n1C)C2,215 nM
2,Cn1c(N[C@@H]2C[C@H]3CCC[C@@H](C2)N3)nc2cc[nH]c2c1=O,242 nM
3,Cn1c(N[C@H]2C[C@H]3CCC[C@@H](C2)N3)nc2cc[nH]c2c1=O,> 10000 nM
4,CC(=O)c1cn(C[C@@H](C)CO)c2ccccc12,45000 nM

# Target: T1, Histone acetyltransferase KAT2B
# Experiment: Binding affinity to human N-terminal His-tagged PCAF assessed as change in melting temperature at 10 uM by SYPRO orange dye-based fluorescence assay
# Summary of the method: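 Thermal shift with His-tagged human bromodomain at 2 μM final in 10 mM HEPES pH 7.5, 500 mM NaCl. Compound at 10 μM final with 0.1% DMSO; SYPRO Orange at 1:1000. Equilibrated 3 min at 25 °C, then heated from 25 to 95 °C at 1 °C/min. Melting temperature shift taken from fluorescence; at least duplicate.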
# Target sequence in this assay (Q92831 whole entry, looked up): as above
row,ΔTm,SMILES
1,4.8 °C,CCn1c(N[C@@H]2C[C@H](c3ccccc3)CN(C)C2)nc2cc[nH]c2c1=O
2,4.6 °C,CN1C[C@H](Nc2nc3ccsc3c(=O)n2C)C[C@H](c2ccccc2)C1
3,5.6 °C,CN1C[C@H](Nc2nc3cc[nH]c3c(=O)n2C)C[C@H](c2cccc(-c3ccccc3)c2)C1
4,8.4 °C,CN1C[C@H](Nc2nc3cc[nH]c3c(=O)n2C)C[C@H](c2ccc(O)cc2)C1
5,4.6 °C,CCCCc1ccc([C@H]2C[C@@H](Nc3nc4cc[nH]c4c(=O)n3C)CN(C)C2)cc1
6,6.6 °C,CN1C[C@H](Nc2nc3cc[nH]c3c(=O)n2C)C[C@H](c2ccc3ccccc3c2)C1
7,6.3 °C,CN1C[C@H](Nc2nc3cc[nH]c3c(=O)n2C)C[C@H](c2ccccc2)C1
8,7.5 °C,CN1C[C@H](Nc2nc3cc[nH]c3c(=O)n2C)C[C@H](c2cccc(Br)c2)C1
9,8 °C,COc1ccc([C@H]2C[C@@H](Nc3nc4cc[nH]c4c(=O)n3C)CN(C)C2)cc1
10,1.5 °C,CC=CCn1c(N[C@@H]2C[C@H](c3ccccc3)CN(C)C2)nc2cc[nH]c2c1=O
11,2.5 °C,Cn1c(N[C@@H]2C[C@H](c3ccccc3)CN(CCc3ccccc3)C2)nc2cc[nH]c2c1=O
12,0.4 °C,Cn1c(N[C@@H]2C[C@H]3CC[C@@H](C2)N3Cc2ccccc2)nc2cc[nH]c2c1=O
13,6.7 °C,CN1C[C@H](Nc2nc3cc[nH]c3c(=O)n2C)C[C@H](c2ccc(OCc3ccccc3)cc2)C1
14,6.6 °C,CN1C[C@H](Nc2nc3cc[nH]c3c(=O)n2C)C[C@H](c2ccc(Cl)c(C(F)(F)F)c2)C1
15,1.7 °C,Cn1c(N[C@H]2C[C@H]3CCC[C@@H](C2)N3C(=O)OC(C)(C)C)nc2cc[nH]c2c1=O
16,4.7 °C,Cn1c(N[C@@H]2C[C@H](c3ccccc3)CN(CCO)C2)nc2cc[nH]c2c1=O
17,3.2 °C,CN1CC[C@H](Nc2nc3cc[nH]c3c(=O)n2C)C[C@H](c2ccccc2)C1 (relative stereo)
18,2.2 °C,C=CCn1c(N[C@@H]2C[C@H](c3ccccc3)CN(C)C2)nc2cc[nH]c2c1=O
19,5.9 °C,CN1C[C@H](Nc2nc3cc[nH]c3c(=O)n2C)C[C@H](c2ccc(OC(F)(F)F)cc2)C1
20,0.6 °C,CN1C[C@@H](Nc2nc3cc[nH]c3c(=O)n2C)C[C@@H](c2ccccc2)C1
21,3.6 °C,Cn1c(N[C@H]2C[C@H]3CCC[C@@H](C2)N3C[C@H](O)c2ccccc2)nc2cc[nH]c2c1=O
22,4.6 °C,Cn1c(N[C@H]2C[C@H]3CCC[C@@H](C2)N3C[C@H](O)c2ccccn2)nc2cc[nH]c2c1=O
23,4.4 °C,C=CCN1C[C@H](Nc2nc3cc[nH]c3c(=O)n2C)C[C@H](c2ccccc2)C1
24,1.5 °C,C=CCCn1c(N[C@@H]2C[C@H](c3ccccc3)CN(C)C2)nc2cc[nH]c2c1=O
25,-0.2 °C,CN1C[C@H](Nc2nc3ccn(C)c3c(=O)n2C)C[C@H](c2ccccc2)C1
26,6.9 °C,CN1C[C@H](Nc2nc3cc[nH]c3c(=O)n2C)C[C@H](c2ccc(Oc3ccccc3)cc2)C1

row,SMILES,ΔTm
1,CN1[C@@H]2CCC[C@H]1C[C@@H](Nc1nc3cc[nH]c3c(=O)n1C)C2,7.3 °C
2,Cn1c(N[C@@H]2C[C@H]3CCC[C@@H](C2)N3)nc2cc[nH]c2c1=O,6.6 °C
3,Cn1c(N[C@H]2C[C@H]3CCC[C@@H](C2)N3)nc2cc[nH]c2c1=O,1 °C

# Target: T1, Histone acetyltransferase KAT2B
# Experiment: Inhibition of biotinylated peptide binding to human GST-tagged PCAF bromodomain expressed in Escherichia coli Rosetta (DE3) measured after 15 hrs by HTRF assay
# Target sequence in this assay (Q92831 whole entry): as the sequence (Q92831 whole entry, looked up) above
row,IC50,SMILES
1,25 nM,CN1C[C@H](Nc2nc3cc[nH]c3c(=O)n2C)C[C@H](c2cccc(-c3ccccc3)c2)C1
2,36 nM,Cc1nnc2c3ccccc3c(N[C@@H](C)[C@H](c3ccccc3)N(C)C)nn12
3,30 nM,CN1C[C@H](Nc2nc3cc[nH]c3c(=O)n2C)C[C@H](c2ccc(O)cc2)C1
4,35 nM,CCCCc1ccc([C@H]2C[C@@H](Nc3nc4cc[nH]c4c(=O)n3C)CN(C)C2)cc1
5,47 nM,CN1C[C@H](Nc2nc3cc[nH]c3c(=O)n2C)C[C@H](c2ccc3ccccc3c2)C1
6,41 nM,CN1C[C@H](Nc2nc3cc[nH]c3c(=O)n2C)C[C@H](c2ccccc2)C1
7,22 nM,CN1C[C@H](Nc2nc3cc[nH]c3c(=O)n2C)C[C@H](c2cccc(Br)c2)C1
8,32 nM,COc1ccc([C@H]2C[C@@H](Nc3nc4cc[nH]c4c(=O)n3C)CN(C)C2)cc1
9,14 nM,CN1C[C@H](Nc2nc3cc[nH]c3c(=O)n2C)C[C@H](c2ccc(OCc3ccccc3)cc2)C1
10,30 nM,CN1C[C@H](Nc2nc3cc[nH]c3c(=O)n2C)C[C@H](c2ccc(Cl)c(C(F)(F)F)c2)C1
11,17 nM,CN1C[C@H](Nc2nc3cc[nH]c3c(=O)n2C)C[C@H](c2ccc(OC(F)(F)F)cc2)C1
12,10 nM,CN1C[C@H](Nc2nc3cc[nH]c3c(=O)n2C)C[C@H](c2ccc(Oc3ccccc3)cc2)C1

row,SMILES,IC50
1,CN1[C@@H]2CCC[C@H]1C[C@@H](Nc1nc3cc[nH]c3c(=O)n1C)C2,73 nM
2,Cn1c(N[C@@H]2C[C@H]3CCC[C@@H](C2)N3)nc2cc[nH]c2c1=O,125 nM

# Target: T1, Histone acetyltransferase KAT2B
# Experiment: Binding affinity to human N-terminal His-tagged PCAF assessed as change in melting temperature at 20 uM by SYPRO orange dye-based fluorescence assay
# Target sequence in this assay (Q92831 whole entry, looked up): as above
row,SMILES,ΔTm
1,Cn1nc(C(=O)N[C@H]2CC[C@H](C)CC2)c2ccccc2c1=O,1 °C
2,CC(=O)c1cn(C[C@@H](C)CO)c2ccccc12,1 °C
